# Experimental data pooled from the literature.
# Compare with care: the assays were run in different laboratories.
# Target: AP2-associated protein kinase 1 (AAK1, Homo sapiens, UniProt Q2M2I8)
Structure (SMILES),test,conditions,remaining binding
N[C@H]1CCN(c2nccc(-c3cnn4ncccc34)n2)C1,binding,1 µM,91%
Cc1cnc(Nc2ccc(C(=O)N3CCC(N4CCCC4)CC3)cc2)nc1-c1cc2ccccc2s1,"binding, competition with immobilised ligand",1 µM,22%
CC(=O)C1=C(C)N(c2cccc(C(F)(F)F)c2)C(=O)N[C@@H]1c1ccc(C#N)nc1,binding,1 µM,100%
FC(F)(F)Oc1cccc(-c2cnc3ccc(-c4ccncc4)nn23)c1,"cell-free assay, competition with immobilised ligand",5 µM,14%
C[C@@H]1CCN(c2nccc(-c3cnn4ncccc34)n2)C1,binding,1 µM,71%
CCN1CCN(Cc2ccc(C(=O)Nc3ccc(C)c(Oc4ccc5c(c4)CC(=O)N5)c3)cc2C(F)(F)F)CC1,"binding, competition with immobilised ligand",1 µM,100%
O=C(c1ccc(Nc2ncc(Cl)c(-c3cc4ccccc4s3)n2)cc1)N1CCC(N2CCCC2)CC1,"binding, competition with immobilised ligand",1 µM,29%
O=C(NCc1ncc(C(F)(F)F)cc1Cl)c1ccc2c(c1)C1(CCS(=O)(=O)CC1)[C@@H](C1CC1)N2S(=O)(=O)c1ccc(F)cc1,binding,1 µM,100%
O=C(Nc1c[nH]nc1C(=O)NC1CCNCC1)c1cc(F)cc(F)c1,"binding, competition with immobilised ligand",1 µM,100%
O=C(c1ccc(Nc2nccc(-c3cc4ccccc4s3)n2)cc1)N1CCC(N2CCCC2)CC1,"binding, competition with immobilised ligand",1 µM,21%
CN(C)c1nccc(-c2cnc3ncccn23)n1,binding,1 µM,88%
COc1cnc(Nc2cccc(S(N)(=O)=O)c2)nc1N1CCN(c2ccccc2)C(=O)C1,"binding, competition with immobilised ligand",1 µM,84%
CN(C(=O)c1ccccc1)c1cc(N(C)c2ccc3c(c2)CCc2ccc(C(=O)NCCN4CCOCC4)cc2C3=O)ccc1F,binding,1 µM,100%
C=CC(=O)N1CCC(C(=O)NCC(=O)N2CCN(c3nc(-c4cnc(N)nc4C(F)F)nc(N4CCOCC4)n3)CC2)CC1,"binding, competition with immobilised ligand",1 µM,100%
O=C(Nc1cccnn1)N1CC(C/C=C/c2cncc(Oc3ccc(C(F)(F)F)cn3)n2)C1,"cell-free assay, competition with immobilised ligand",1 µM,100%
CN(c1nccc(-c2cnn3ncccc23)n1)C1CC1,binding,1 µM,100%
c1cncc(-c2cccc(Nc3nccc(NC4CCCCC4)n3)c2)c1,"binding, competition with immobilised ligand",10 µM,33%
CN(CCCC(F)(F)F)c1nccc(-c2cnn3ncccc23)n1,binding,1 µM,100%
N#CC1(c2ccccn2)CCN(Cc2cc(C(=O)N3CCCC3)c(=O)n3ccccc23)CC1,binding,1 µM,100%
COc1ncc2cc3ccccc3nc2c1C#N,"cell-free assay, competition with immobilised ligand",5 µM,96%
Cc1cnn2ncc(-c3ccnc(N(C)C)n3)c2c1,binding,1 µM,91%
Cc1nccc(COC(=O)N2C[C@@H]3[C@@H](CNC(=O)c4ccc5[nH]nnc5c4)[C@@H]3C2)n1,binding,1 µM,100%
